Positions count from the first letter of the chain named. Entries after “also recorded” stand apart in the source; their conditions may differ. Where no end group is shown, it is not given here. The star is where a group is joined. 5FAM = O=C1OC2(c3ccc(O)cc3Oc3cc(O)ccc32)c2ccc(C(=O)*)cc21
Key:
14‐3‐3ζ Y82A [1] = target: T1, 14‐3‐3ζ Y82A (Homo sapiens, UniProt P63104, Y82A); assay: ExoS peptide binding to 14‐3‐3ζ Y82A by microscale thermophoresis, effect of ATP; details: MST; different concentrations of ATP
T1 sequence (P63104 1-245 Y82A): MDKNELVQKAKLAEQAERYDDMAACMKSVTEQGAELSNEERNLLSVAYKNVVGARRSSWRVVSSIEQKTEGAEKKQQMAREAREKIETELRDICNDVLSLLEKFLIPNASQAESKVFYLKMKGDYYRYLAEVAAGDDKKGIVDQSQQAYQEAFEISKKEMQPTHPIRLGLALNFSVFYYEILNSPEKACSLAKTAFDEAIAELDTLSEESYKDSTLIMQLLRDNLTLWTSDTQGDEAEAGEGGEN
Outline: (§1)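 Purified untagged mutant 14‑3‑3ζ, starting at 32 μM, serially diluted 2‑fold in 10 μM FAM‑labeled peptide, in the FP binding buffer (50 mM Na‑HEPES pH 8.0, 150 mM NaCl, 10% glycerol), with ATP at several concentrations. Fluorescent counts and power set beforehand. Samples read in standard glass capillaries on a Monolith NT.115.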

14‐3‐3ζ WT [2] = target: T2, 14‐3‐3ζ WT (Homo sapiens, UniProt P63104); type: binding; details: FP, 25°C, 30 min; for effect on binding of mode 1 or mode 2 peptides to 14‐3‐3ζ: 1 mM ATP or ATPγS, peptide 62.5 nM, protein 8 to 0.0625 μM
T2 sequence (P63104 1-245): T1 sequence (P63104 1-245 Y82A) with A82Y
Outline: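 Untagged recombinant 14‐3‐3ζ WT apoprotein (His‐tagged, expressed in E. coli BL21 DE3, Ni‐NTA then size exclusion, TEV‐cleaved) in 50 mM Na‐HEPES pH 8.0, 150 mM NaCl, 10% glycerol. N‐terminal FAM peptides fixed at 62.5 nM, protein titrated 8 to 0.0625 μM, ±1 mM ATP or ATPγS in binding buffer. 30 min at 25°C in the dark, then anisotropy read; K_D fitted.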

14‐3‐3ζ WT [3] = target: T2, 14‐3‐3ζ WT; assay: LiP‐MS; type: binding; details: 500 μM ATPγS
14‐3‐3ζ R55A [4] = target: T3, 14‐3‐3ζ R55A (Homo sapiens, UniProt P63104, R55A); assay: ExoS peptide binding to 14‐3‐3ζ R55A by microscale thermophoresis, effect of ATP; details: MST; different concentrations of ATP
T3 sequence (P63104 1-245 R55A): T1 sequence (P63104 1-245 Y82A) with R55A, A82Y
Outline: as §1

14‐3‐3ζ E180A = type: binding, human; details: FP; 1 mM ATP; 5FAM‐labeled ExoS peptide 62.5 nM, 25°C, 30 min
Outline: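 Recombinant human 14‑3‑3ζ mutant, His‑tagged, expressed in E. coli BL21 DE3, purified by Ni‑NTA and size exclusion, tag removed with TEV, buffer‑exchanged into 50 mM Na‑HEPES pH 8.0, 150 mM NaCl, 10% glycerol. N‑terminal FAM‑peptide held at 62.5 nM, protein titrated 8 to 0.0625 μM, 1 mM ATP in binding buffer. 25°C, dark, 30 min; anisotropy change read; K_D fitted.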

14‐3‐3ζ WT [5] = target: T2, 14‐3‐3ζ WT; type: binding; details: MST
Outline: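 Labelled peptide binding by thermophoresis with recombinant, TEV‐cleaved 14‐3‐3ζ WT. Protein from 32 μM serially diluted 2‐fold with 10 μM FAM‐peptide in FP buffer (50 mM Na‐HEPES pH 8.0, 150 mM NaCl, 10% glycerol), at varied ATP concentrations. Fluorescence counts and power set per manufacturer. Standard glass capillaries; fit in instrument software.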

14‐3‐3ζ R55A [6] = target: T3, 14‐3‐3ζ R55A; assay: ExoS peptide binding to R55A by surface plasmon resonance, effect of ATPγS; details: SPR; 10 μM to 1 mM ATPγS with 10 μM peptide; HBS‐P pH 7.4; qualitative
Outline: (§2)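 Mutant 14‑3‑3ζ amine‑coupled to a CM5 chip at 4000 RU. ATPγS from 10 μM to 1 mM, together with 10 μM peptide, injected in HBS‑P (10 mM Na‑HEPES pH 7.4, 150 mM NaCl, 0.005% Tween‑20). RU changes on association and dissociation tracked; sensorgrams fitted to a 1:1 binding model.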

14‐3‐3ζ WT [7] = target: T2, 14‐3‐3ζ WT; assay: Peptide binding to 14‐3‐3ζ WT by surface plasmon resonance, effect of ATPγS; details: SPR, HBS‐P pH 7.4
Outline: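 Amine coupling of recombinant 14‐3‐3ζ WT onto a CM5 chip to 4000 RU. Analyte 10 μM peptide with 10 μM to 1 mM ATPγS in HBS‐P (10 mM Na‐HEPES pH 7.4, 150 mM NaCl, 0.005% v/v Tween‐20). RU change during association and dissociation recorded. Sensorgrams fitted to a 1:1 binding model; relative response compared across ATPγS concentrations.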

14‐3‐3ζ Y82A [8] = target: T1, 14‐3‐3ζ Y82A; assay: ExoS peptide binding to Y82A by surface plasmon resonance, effect of ATPγS; details: SPR; 10 μM to 1 mM ATPγS with 10 μM peptide; HBS‐P pH 7.4; qualitative
Outline: as §2

14-3-3ζ Y82A = target: T4, 14-3-3ζ Y82A (human, UniProt P63104 1-245, Y82A); assay: MST
T4 sequence (looked up): T1 sequence (P63104 1-245 Y82A)

14-3-3ζ R55A = target: T5, 14-3-3ζ R55A (human, UniProt P63104 1-245, R55A); assay: MST
T5 sequence (looked up): T1 sequence (P63104 1-245 Y82A) with R55A, A82Y

14-3-3ζ E180A = target: T6, 14-3-3ζ E180A (human, UniProt P63104 1-245, E180A); assay: fluorescence polarisation
T6 sequence (looked up): T1 sequence (P63104 1-245 Y82A) with A82Y, E180A

14-3-3ζ WT = target: T7, 14-3-3ζ WT (human, UniProt P63104 1-245); assay: fluorescence polarisation
T7 sequence (looked up): T1 sequence (P63104 1-245 Y82A) with A82Y

14‐3‐3τ = details: cited from earlier work

Nc1ncnc2c1ncn2[C@@H]1O[C@H](COP(=O)(O)OP(=O)(O)OP(=O)(O)O)[C@@H](O)[C@H]1O [ATP]
effect on binding of ExoS peptide to Y82A (14‐3‐3ζ Y82A [1]): did not affect the binding
effect on binding of mode 1 or mode 2 peptides to 14‐3‐3ζ (14‐3‐3ζ WT [2]): no effect
effect on binding of ExoS peptide to 14‐3‐3ζ WT (14‐3‐3ζ WT [2]; 1 mM ATP, 5FAM‐labeled ExoS peptide 62.5 nM): marginally but reproducibly decreased
ATP binding site suggested by LiP‐MS (14‐3‐3ζ WT [3]): there is a second ATP binding site at the dimer interface
effect on binding of ExoS peptide to R55A (14‐3‐3ζ R55A [4]): did not affect the binding
effect on binding of ExoS peptide to E180A mutant (14‐3‐3ζ E180A): marginally but reproducibly decreased
type of inhibition of ExoS peptide binding (14‐3‐3ζ WT [5]; 14‐3‐3ζ WT, ATP at the dimer interface): as a non‐competitive inhibitor by binding to the dimer interface
effect on binding of phosphopeptide to ζWT (14‐3‐3ζ WT [5]; FAM‐labeled peptide): did not show any effect
effect on binding of ExoS peptide to ζWT (14‐3‐3ζ WT [5]; different concentrations of ATP): the binding of nonphosphorylated ExoS peptide decreased in the presence of ATP; also recorded: concentration‐dependent inhibition

Nc1ncnc2c1ncn2[C@@H]1O[C@H](CO[P@](=O)(O)O[P@](=O)(O)O[P@@](=O)(O)S)[C@@H](O)[C@H]1O [ATPγS]
effect on binding of nonphosphopeptide ExoS to R55A (14‐3‐3ζ R55A [6]): definitive decrease
effect on binding of mode 1 or mode 2 peptides to 14‐3‐3ζ (14‐3‐3ζ WT [2]): no effect
effect on binding of nonphosphopeptide ExoS to ζWT (14‐3‐3ζ WT [7]; 10 μM to 1 mM ATPγS with 10 μM peptide, qualitative): definitive decrease; also recorded: concentration‐dependent inhibition
effect on binding of mode 2 phosphopeptide to 14‐3‐3ζ WT (14‐3‐3ζ WT [7]; 1 mM ATPγS): did not show any effect
effect on binding of nonphosphopeptide ExoS to Y82A (14‐3‐3ζ Y82A [8]): definitive decrease
ATP binding site suggested by LiP‐MS (14‐3‐3ζ WT [3]): 81–91 residues which are part of the dimer interface, were exclusively protected by ATPγS
protection against Proteinase K cleavage (SDS PAGE) (14‐3‐3ζ WT [3]; 25°C, 30 min, Proteinase K 1:100, 1 min at 25°C): protects the protein against proteolytic cleavage
Log2 fold change of conformotypic peptide, ATPγS bound versus unbound (14‐3‐3ζ WT [3]; peptide YDDMAAC (19–25), C_SEMI, adjusted p 2.49E‐02): −1.0
Log2 fold change of conformotypic peptide, ATPγS bound versus unbound (14‐3‐3ζ WT [3]; peptide YDDMAACMK (19–27), FULL_TRP, adjusted p 6.47E‐03): 1.8

5FAM-QGLLDALDLAS [FAM-labeled nonphosphorylated ExoS peptide (5FAM-QGLLDALDLAS)]
binding result (14-3-3ζ Y82A): binds
binding result (14-3-3ζ R55A): binds
binding result (14-3-3ζ E180A): binds
binding result (14-3-3ζ WT): binds

B1: 14‐3‐3τ: 14‐3‐3 tau paralog (protein, UniProt P27348 1-245, looked up)
14-3-3 protein theta: MEKTELIQKAKLAEQAERYDDMATCMKAVTEQGAELSNEERNLLSVAYKNVVGGRRSAWRVISSIEQKTDTSDKKLQLIKDYREKVESELRSICTTVLELLDKYLIANATNPESKVFYLKMKGDYFRYLAEVACGDDRKQTIDNSQGAYQEAFDISKKEMQPTHPIRLGLALNFSVFYYEILNNPELACTLAKTAFDEAIAELDTLNEDSYKDSTLIMQLLRDNLTLWTSDSAGEECDAAEGAEN
ATP/ADP exchange activity (14‐3‐3τ): has an ATP/ADP exchange activity

From publication PMC12429009 (The FASEB Journal, 2025)
